Consider 1 compound from ChEMBL document CHEMBL3351961, “In vitro antitumor activity evaluation of some 1,2,4-triazine derivatives bearing piperazine amide moiety against breast cancer cells” (Bioorg Med Chem, 2014).

The structures appear in SMILES notation.

Assay [1] has as its system MCF7. Description: Cytotoxicity against human MCF7 cells after 24 hrs by MTT assay. The assay is classed as functional, cell-based. The settings on record: MCF7, 24 h, in the assay text read “XTT assay” for “MTT assay”. Summed up:
(§1)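 Cells grown in RPMI with fetal calf serum, penicillin/streptomycin, 37 °C, 5% CO2. Seeded 2 × 10^4 cells/well, then 24 h. Medium replaced with compound at 3.9–500 µg/ml (DMSO stocks diluted in medium, final DMSO under 0.1%). XTT read-out of mitochondrial activity: 3 h at 37 °C, OD 480 nm (reference 680 nm). IC50 by non-linear regression; duplicate experiments; cisplatin positive control.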
On the technique in general: Tetrazolium dyes change colour on reduction, which living cells bring about.

Assay [2] can be described thus: Cytotoxicity against mouse NIH/3T3 cells after 24 hrs by MTT assay. In kind it is cell-based. The settings on record: NIH3T3, 24 h, in the assay text read “XTT assay” for “MTT assay”. The method, boiled down:
as §1

Assay [3] concerns MCF7. Nature of the assay: Inhibition of DNA synthesis in human MCF7 cells at 0.5 times cytotoxic IC50 level after 24 hrs by 5-bromo-20-deoxy-uridine incorporation method. In kind it is functional. Summed up: (§2)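 BrdU ELISA on MCF-7 seeded at 2 × 10^4 cells/well. Compounds given at IC50/2, IC50 and 2 × IC50 (from the XTT assay) for 24 h or 48 h. BrdU added for 2 h at 37 °C, then anti-BrdU-POD for 90 min, three PBS washes and colorimetric substrate. Untreated control absorbance set as 0% inhibition. Means of two independent experiments ± SD of four wells; cisplatin positive control.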

Assay [4] has as its system MCF7. Nature of the assay: Inhibition of DNA synthesis in human MCF7 cells at cytotoxic IC50 level after 24 hrs by 5-bromo-20-deoxy-uridine incorporation method. In kind it is functional. Summed up:
as §2

The subject of assay [5] is MCF7. Nature of the assay: Inhibition of DNA synthesis in human MCF7 cells at 2 times cytotoxic IC50 level after 24 hrs by 5-bromo-20-deoxy-uridine incorporation method. The assay is classed as functional. Summed up:
as §2

Assay [6] concerns MCF7. Nature of the assay: Inhibition of DNA synthesis in human MCF7 cells at 15.32 ug/ml after 48 hrs by 5-bromo-20-deoxy-uridine incorporation method. The settings on record: MCF7, 48 h. The assay is classed as functional. Summed up: (§3)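 MCF-7 seeded at 2 × 10^4 cells/well and exposed to compound for 48 h at the stated concentration. BrdU added for 2 h at 37 °C, then anti-BrdU-POD for 90 min, PBS washes and colorimetric substrate. Inhibition taken relative to untreated control absorbance (set as 0%). Means of two independent experiments ± SD of four wells.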

Assay [7] concerns MCF7. Description: Inhibition of DNA synthesis in human MCF7 cells at 30.63 ug/ml after 48 hrs by 5-bromo-20-deoxy-uridine incorporation method. In kind it is functional. The settings on record: MCF7, 48 h. Summed up: as §3
Assay [8] relates to MCF7. Description: Inhibition of DNA synthesis in human MCF7 cells at 61.26 ug/ml after 48 hrs by 5-bromo-20-deoxy-uridine incorporation method. The assay is classed as functional. The conditions noted are these: MCF7, 48 h. The method, boiled down:
as §3

Assay [9] has as its system MCF7. Nature of the assay: Induction of apoptosis in human MCF7 cells assessed as viable cells level at cytotoxic IC50 level after 24 hrs by Annexin V/PI dual staining based flow cytometry (reference value: 94.36 %). The assay is classed as functional.
Assay [10] relates to MCF7. Description: Induction of apoptosis in human MCF7 cells assessed as early apoptotic cells level at cytotoxic IC50 level after 24 hrs by Annexin V/PI dual staining based flow cytometry (reference value: 0.46%). The assay is classed as functional.
The test system of assay [11] is MCF7. Description: Induction of apoptosis in human MCF7 cells assessed as late apoptotic cells level at cytotoxic IC50 level after 24 hrs by Annexin V/PI dual staining based flow cytometry (reference value: 1.52 %). The assay is classed as functional.
Assay [12] relates to MCF7. Nature of the assay: Induction of apoptosis in human MCF7 cells assessed as necrotic cells level at cytotoxic IC50 level after 24 hrs by Annexin V/PI dual staining based flow cytometry (reference value: 3.66 %). The assay is classed as functional. On the technique in general: Flow cytometry measures light scatter and fluorescence of single cells or particles in a stream.

In general, IC50 refers to the concentration that inhibits the measured activity by half. A higher IC50 goes with weaker potency in that assay. In general, inhibition refers to the change of the read-out against control, counted positive when it falls. In the case of `COc1ccc(N2CCN(CC(=O)N3CCN(c4nnc(-c5ccc(C)cc5)c(-c5ccc(C)cc5)n4)CC3)CC2)cc1`, the IC50 came to 53 µM in the assay with MCF7 [1] and 116 µM in assay [2]. Besides, the results for the “inhibition (INH)” value with MCF7 [3], in the assay on MCF7 [4] and in the assay with MCF7 [5] were 56.94%, 77.82% and 88.52%, respectively. This compound also showed an inhibition at 15.32 µg/mL in the assay with MCF7 [6] of 76.7%. In the assay on MCF7 [7], this compound had an inhibition at 30.63 µg/mL of 86%. The same compound returned an inhibition at 61.26 µg/mL with MCF7 [8] of 88.9%. Also, the Activity is recorded as 66.5% in the assay on MCF7 [9], 0.6% in the assay with MCF7 [10], 6.2% in the assay with MCF7 [11] and 26.7% with MCF7 [12].
